Usually Ki stands for a measure of affinity in units of concentration, obtained from inhibition or displacement. A low value points to higher affinity.

For 17 compounds, Ki and Recovery results are on record in ChEMBL document CHEMBL1135539, “Synthesis of ketone analogues of prolyl and pipecolyl ester FKBP12 ligands” (J Med Chem, 2002).

The target of experiment [1] is Peptidyl-prolyl cis-trans isomerase FKBP1A (Rattus norvegicus, UniProt Q62658). The experiment can be described thus: In vitro inhibition of rotamase activity of FK506 binding protein 12.
Sequence of Peptidyl-prolyl cis-trans isomerase FKBP1A (Q62658 whole entry): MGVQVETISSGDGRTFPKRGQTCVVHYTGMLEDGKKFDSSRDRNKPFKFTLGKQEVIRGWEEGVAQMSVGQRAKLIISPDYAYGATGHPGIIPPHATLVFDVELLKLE
Experiment [2] concerns Mus musculus. Description: Concurrent % recovery of striatal dopaminergic innervation relative to MPTP-treated mice after subcutaneous administration at dose of 4 mg/kg. The class given is functional, organism-based. Also noted: dose 4 mg/kg. In short, it runs like this: (§1)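 Mice lesioned with the dopaminergic neurotoxin MPTP, following an earlier-described protocol. The endpoint is striatal dopaminergic innervation. Drug is given either concurrently with MPTP or after the lesion. Values are expressed as % recovery relative to MPTP-lesioned animals that received no test drug.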

For experiment [3], the system named is Mus musculus. The experiment can be described thus: Post-MPTP % recovery of striatal dopaminergic innervation relative to MPTP-treated mice after peroral administration at dose of 10 mg/kg. In kind it is functional, organism-based. Also noted: dose 10 mg/kg. In short, it runs like this: as §1

Consider `CCC(C)(C)C(=O)C(=O)N1CCC[C@H]1C(=O)CCCCc1ccccc1`, for which the Ki in experiment [1] was determined as 30 nM. Besides, the Recovery in the experiment on Mus musculus [2] was 22.5%.
In experiment [1], `CCC(C)(C)C(=O)C(=O)N1CCCC[C@H]1C(=O)CCCc1ccccc1` came in with a Ki of 10000 nM.
The compound `CCC(C)(C)C(=O)C(=O)N1CCC[C@H]1C(=O)OCCCc1cccnc1` [GPI-1046] gave a Ki in experiment [1] of 7.5 nM. Further, the Recovery in the experiment with Mus musculus [2] came to 39%; in the experiment with Mus musculus [3], 35%.
The like results for `CC(C)(C)C(=O)C(=O)N1CCC[C@H]1C(=O)CCCc1ccccc1` were, in that order, 180 nM, 34% and 35%.
In the same order, the values of `O=C(C(=O)N1CCC[C@H]1C(=O)CCCCc1ccccc1)C1CCCCC1` are 310 nM, 37.6% and 62.2%.
In the same order, the values of `CC(C)(C)C(=O)C(=O)N1CCCC[C@H]1C(=O)CCCCCc1ccccc1` are 290 nM, 50% and 36%.
In turn, `CCC(C)(C)C(=O)C(=O)N1CCC[C@H]1C(=O)CCCCc1c(F)c(F)c(C(F)(F)F)c(F)c1F` had a Ki in experiment [1] of 130 nM. Moreover, the results for the Recovery in the experiment with Mus musculus [2] and in the experiment on Mus musculus [3] were 7% and 27%, respectively.
In experiment [1], `O=C(C(=O)N1CCC[C@H]1C(=O)CCCCc1ccccc1)c1ccccc1` registered a Ki of 10000 nM. That is a double-digit micromolar value.
Still for that read-out and setting: as for `CCC(C)(C)C(=O)C(=O)N1CCCC[C@H]1C(=O)CCCCc1ccccc1`, the figure is 790 nM; as for `CCCCC(=O)[C@@H]1CCCN1C(=O)C(=O)C(C)(C)CC`, 2000 nM.
In experiment [1], `CCC(C)(C)C(=O)C(=O)N1CCC[C@H]1C(=O)CCCCc1ccc(O)cc1` had a Ki of 240 nM. The same compound had a Recovery with Mus musculus [3] of 33.5%.
Regarding `CCC(C)(C)C(=O)C(=O)N1CCCC[C@H]1C(=O)CCCCCc1cccnc1`, in experiment [1], affinity was put at a Ki of 900 nM.
On to `CCC(C)(C)C(=O)C(=O)N1CCC[C@H]1C(=O)CCCCc1cccnc1`, for which the Recovery came out at 38% with Mus musculus [2] and 34% in the experiment on Mus musculus [3].
In turn, `CCC(C)(C)C(=O)C(=O)N1CCC[C@H]1C(=O)CCCCCc1ccccc1` came in with an inhibitory constant (Ki) in experiment [1] of 3800 nM. The Recovery in the experiment on Mus musculus [2] was 46%; in the experiment with Mus musculus [3], 48%.
The compound `CCCCC(=O)[C@@H]1CCCCN1C(=O)C(=O)C(C)(C)CC` registered a Ki in experiment [1] of 3400 nM.
In experiment [1], `CCC(C)(C)C(=O)C(=O)N1CCC[C@H]1C(=O)CCCC(c1ccc(F)cc1)c1ccc(F)cc1` came in with a Ki of 460 nM. The Recovery in the experiment with Mus musculus [2] came out at 41%; with Mus musculus [3] it was 54%.
In turn, `CCC(C)(C)C(=O)C(=O)N1CCCC[C@H]1C(=O)CCCCCc1ccccc1` registered a Ki in experiment [1] of 3000 nM. Also, the Recovery in the experiment with Mus musculus [2] worked out at 46.3%.
